Results collected from several papers.
Protocols differ between the studies behind these lines.
ACVR2A: Activin receptor type-2A (ACVR2A, Homo sapiens, UniProt P27037)
BRD9: Bromodomain-containing protein 9 (BRD9, Homo sapiens, UniProt Q9H8M2)

Structure (SMILES)	target	test	setting	quantity	result
C1=C/COCc2cc(ccc2OCCN2CCCC2)Nc2nccc(n2)-c2cccc(c2)COC/1	Cyclin-dependent kinase-like 3 (CDKL3, Homo sapiens, UniProt Q8IVW4)	binding	0.1 µM	remaining binding	5.9%
COc1ccc2oc(-c3ccc4nc(N)oc4c3)c/c(=N\c3ccccc3NC(=O)CCN)c2c1	ACVR2A	binding, competition with immobilised ligand	1 µM	remaining binding	109%
CCN1/C(=C/C(C)=O)Sc2ccc(F)cc21	Histamine H3 receptor (HRH3, Homo sapiens, UniProt Q9Y5N1)	ligand displacement, radioligand	10 µM	inhibition	0%
CCC(=O)c1cc(-c2cc(OC)c(Cn3ccnc3)cc2OC)c2ccccn12	BRD9	thermal stability, DSF	200 µM	ΔTm	9.5 °C
CCCCC(=O)Nc1ccc(-c2ccc3ncn(CCC)c(=O)c3c2)cn1	ACVR2A	binding, competition with immobilised ligand	0.5 µM	remaining binding	95%
COc1cc(-c2cc(C(C)=O)n3ccccc23)c(OC)cc1C(C)=O	BRD9	thermal stability, DSF	200 µM	ΔTm	7.5 °C
Cc1cc(O)c(-c2ccc([C@@H](C)CN(C)C)cc2)c2c1[nH]c(=O)c1sccc12	Phosphatidylinositol 5-phosphate 4-kinase type-2 alpha (PIP4K2A, Homo sapiens, UniProt P48426)	enzyme activity, inhibitor	0.1 µM	inhibition	-0.0609%
COc1cc(-c2cc(C(C)=O)n3ccccc23)c(OC)cc1C(=O)N(C)C	BRD9	thermal stability, DSF	200 µM	ΔTm	13.5 °C
CC(=O)ON=C1C=CC(=C(C#N)c2ccccc2)C=C1	Serine/threonine-protein kinase haspin (HASPIN, Homo sapiens, UniProt Q8TF76)	enzyme activity, inhibitor, ADP detection	20 µM	activity vs control	57%
NC/C(=C\F)COc1cccc(Cn2c(=S)[nH]c(=O)c3[nH]cnc32)c1	Beta-2 adrenergic receptor (ADRB2, Homo sapiens, UniProt P07550)	ligand displacement, radioligand	10 µM	inhibition	< 50%
CN(C)CCOC(=O)COc1ccc(Cl)cc1	Cannabinoid receptor 2 (CNR2, Homo sapiens, UniProt P34972)	ligand displacement, radioligand	1 µM, cell membranes	inhibition	-3.85%
COc1cc(-c2cc(C(C)=O)n3ccccc23)c(OC)cc1C=O	BRD9	thermal stability, DSF	200 µM	ΔTm	8.3 °C
CCCC[C@H](NC(C)=O)C(=O)N[C@H]1CC(=O)NCCCC[C@@H](C(=O)N2CCC[C@@H]2C(=O)N[C@@H](C(=O)N2CCC[C@@H]2C(N)=O)C(C)C)NC(=O)[C@H](Cc2c[nH]c3ccccc23)NC(=O)[C@H](CCCNC(=N)N)NC(=O)[C@@H](Cc2ccccc2)NC(=O)[C@@H]2CCCN2C1=O	Melanocortin receptor 5 (MC5R, Homo sapiens, UniProt P33032)	cAMP, agonist	–	Emax	102%
CCN(C)Cc1c(OC)cc(-c2cc(C(C)=O)n3ccccc23)cc1OC	BRD9	thermal stability, DSF	200 µM	ΔTm	15.5 °C
Cc1ncc(-c2cc3cc(-c4c(C)ccc(O)c4C)cnc3[nH]2)cn1	Membrane-associated tyrosine- and threonine-specific cdc2-inhibitory kinase (PKMYT1, Homo sapiens, UniProt Q99640)	cell-free assay, TR-FRET	0.1235 µM	inhibition	97.2%
